Screening results from PubChem BioAssay.
SR-BI uptake up: activators of SR-BI mediated DiI-HDL uptake, primary screen, ldlA[mSR-BI] CHO cells, DiI fluorescence. 3 h; 100 = double the neutral-control signal. activation, % at 12.5 µM. 320,000 compounds, 0.096% hits. AID 504775, 2011;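 active = mean replicate activation of at least 60% and every replicate at or above 60%; inconclusive = mean or all-replicate condition met, but not both; inactive = mean below 60% and not all replicates reaching 60%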
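Test system: SR-BI-overexpressing, LDLR-lacking CHO cells; Medium: Ham's F12 with 0.5% BSA, HEPES 25 mM, pH 7.4; Schedule: 3 h, 37 °C; Technique: bottom-read fluorescence, 550/595 nm.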
dFosB activator: activators of delta FosB homodimer, primary screen, biochemical, fluorescence polarization, TAMRA-CDK5 oligo, single point; purified delta FosB; percent of positive-control signal above neutral wells; activation, % at 25 µM; Protein FosB (Mus musculus), P13346; 340,000 compounds, 0.99% hits;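 active = mean activation above about 17%, with every replicate also reaching it, limit read from the data, passing the limit was not always enough; inconclusive = only one of the two conditions met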
CDK5 inh: inhibitors of human CDK5/p35 kinase, primary screen, biochemical, single concentration | Cyclin-dependent kinase 5 (Homo sapiens) + Cyclin-dependent kinase 5 activator 1 (Homo … | Recombinant CDK5/p35, ADP-Glo luminescence, 60 min | inhibition, % at 10 µM | 330,000 compounds, 0.01% hits | AID 488839, 2010;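 active = highest replicate inhibition of at least 50% and at least 75% of replicates reaching 50%; inconclusive = only one of the two criteria met; inactive = both criteria failed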
SR-BI DiI inh: inhibitors of SR-BI mediated HDL lipid uptake, primary screen, ldlA[mSR-BI] cells, fluorescence, single point | AID 488896, 2010 | 320,000 compounds, 0.96% hits | inhibition, % at 12.5 µM | ldlA[mSR-BI] CHO cells, DiI-HDL uptake fluorescence, 3 h | Scavenger receptor class B member 1 (Mus musculus), Q61009;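 active = mean replicate inhibition of at least 70% and a set share of replicates each scoring 70 or more; inconclusive = meets just one of the two criteria; inactive = fails both criteria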
Target sequence (Q61009 whole entry, looked up): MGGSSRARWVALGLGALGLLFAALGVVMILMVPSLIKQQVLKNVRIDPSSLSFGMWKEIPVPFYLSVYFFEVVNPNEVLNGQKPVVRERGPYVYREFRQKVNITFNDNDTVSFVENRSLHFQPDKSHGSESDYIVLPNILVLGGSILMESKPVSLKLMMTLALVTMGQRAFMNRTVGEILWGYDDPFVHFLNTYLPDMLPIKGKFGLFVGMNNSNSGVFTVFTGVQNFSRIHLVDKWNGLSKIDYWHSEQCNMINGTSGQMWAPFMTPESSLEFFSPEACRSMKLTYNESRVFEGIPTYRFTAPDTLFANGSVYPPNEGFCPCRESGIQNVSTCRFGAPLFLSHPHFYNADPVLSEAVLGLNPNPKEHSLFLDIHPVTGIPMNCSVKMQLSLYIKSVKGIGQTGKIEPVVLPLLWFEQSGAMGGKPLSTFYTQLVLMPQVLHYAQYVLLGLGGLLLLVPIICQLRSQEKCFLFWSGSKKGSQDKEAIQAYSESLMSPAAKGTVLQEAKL
Numbers stand for hits; - = inactive; ? = inconclusive; . = not tested or not shown. The list is not random: actives were taken first. Their share in the collection is about 2%.

SMILES	SR-BI uptake up	dFosB activator	CDK5 inh	SR-BI DiI inh
CCc1ccccc1-n1c(SCC(=O)NC)nnc1-c1ccco1	-	-	-	-
O=C(NC(=S)NNC(=O)c1ccccc1O)c1ccc([N+](=O)[O-])cc1	-	-	-	106
COC(=O)C1=C(C)NC(=O)NC1c1ccc2c(c1)OCO2 (stereo not drawn)	-	-	-	-
NNC(=O)c1oc2nc(-c3ccccc3)cc(-c3ccccc3)c2c1N	-	-	-	98
COc1ccccc1NS(=O)(=O)c1cc([N+](=O)[O-])ccc1N/N=C/c1c[nH]c2ccccc12	-	-	-	83
COc1ccccc1NC(=O)Nc1ccc2c(c1)CCC2	.	-	-	-
NC(=O)c1ccc(-c2nnn(CC(=O)Nc3cccc(S(=O)(=O)N4CCCC4)c3)n2)cc1	-	110.5	-	-
O=C(N/N=C/c1ccccn1)c1cc(-c2ccc(Cl)cc2)nc2ccccc12	-	-	-	107
O=C(N/N=C/c1ccccn1)c1cc(-c2ccc(Br)cc2)nc2ccccc12	-	-	-	76
COc1cc(-c2nc(-c3ccc(NC(=O)c4ccc(Br)o4)cc3)no2)cc(OC)c1OC	-	49.1	-	-
Cc1cc(NC(=O)CN2C(=O)/C(=C/c3cccc(Br)c3)SC2=S)no1	-	19.0	-	-
Cc1ccc(-n2c(C)cc(C3N=C(N)Nc4nc5ccccc5n43)c2C)c(C)c1 (stereo not drawn)	-	65	-	-
COc1cc(/C=C2\SC(=S)N(NC(=O)c3ccc(O)cc3)C2=O)ccc1O	-	28.2	-	-
CC(=O)Nc1cccc(-c2cn3ccccc3n2)c1	-	-	-	-
Cc1cc(Br)c(NC(=O)CSc2n[nH]c(N)n2)c(Br)c1	-	-	-	-
COc1ccc2oc(=O)c(/C(C)=N/Nc3nc(-c4cc(C)ccc4C)cs3)cc2c1	-	-	-	-
NNC(=O)c1sc2cc(C(F)(F)F)cnc2c1-c1cccs1	-	-	-	-
COc1ccc(OC)c(NC(=O)NCCN2CCN(c3ccccc3)CC2)c1	-	-	-	-
COc1cccc(Nc2nc(-c3ccc4c(c3)OCCO4)cs2)c1	-	-	-	91.4
Cc1ccc(-c2nn(-c3ccccc3)c3[nH]c(=O)c(CNCc4ccccc4)cc23)cc1	-	21	-	-
C/C=C(\C)C(=O)OC1CC(C)(C)C[C@H]2C3=CC[C@@H]4[C@@]5(C)CCC(O[C@@H]6O[C@@H](C(=O)O)[C@@H](O)C(O[C@@H]7OC[C@H](O)[C@@H](O)[C@@H]7O[C@@H]7OC(CO)C(O)[C@@H](O)[C@@H]7O)C6O[C@@H]6OC(CO)C(O)C(O)C6O)[C@@](C)(CO)[C@@H]5CC[C@]4(C)[C@]3(C)CC(O)[C@@]12CO (stereo partly drawn)	-	-	-	-
CCN(CC)S(=O)(=O)c1ccc(N2CCCCC2)c(NC(=O)/C(C#N)=C/c2ccc(OC)cc2)c1	-	-	-	-
CN(C)CCNC(=O)/C(=C/c1ccc(-c2cccc([N+](=O)[O-])c2)o1)NC(=O)c1ccccc1	-	-	-	-
Oc1ccc(C[C@H]2CNC(=S)N2CC2CCCN2C[C@H](Cc2ccc(O)cc2)N2C[C@H](Cc3ccc(O)cc3)N(CC3CCCCC3)C2=S)cc1 (stereo partly drawn)	183	-	-	-
CCOc1ccc(C(=O)Nc2nc3ccccc3[nH]2)cc1OCC	-	-	-	80.9
SMILES	SR-BI uptake up	dFosB activator	CDK5 inh	SR-BI DiI inh
Cc1cccc(-c2nc3c(c(SCC(=O)N4CCOCC4)n2)COC(C)(C)C3)c1	-	-	.	-
C/C(=N/NS(=O)(=O)c1ccc(C(C)(C)C)cc1)c1ccc2c(c1)OCO2	-	-	-	-
O=C(N/N=C/c1ccccc1OC(F)F)c1cc(-c2ccncc2)nc2ccccc12	-	-	-	90
CCN1CCN(c2nc(Nc3ccc(NC(C)=O)cc3)nc(Nc3ccc(NC(C)=O)cc3)n2)CC1	.	73	-	.
Cc1cc(C)c(NC(=O)C2CCCN(S(=O)(=O)c3c(C)noc3/C=C/N(C)C)C2)c(C)c1 (stereo not drawn)	-	-	-	-
CCOc1ccccc1OCCCC(=O)N(CC)CC(=O)Nc1ccc(NC(C)=O)cc1	-	-	-	-
COc1cccc(-c2nc(-c3ccc(NC(=O)Cc4ccccc4OC)cc3)no2)c1	-	-	-	78.3
O=C(CN1CCN(c2cccc(Cl)c2)CC1)c1ccc(O)cc1O	-	-	-	-
COCCNC(=O)CSc1ccc(-c2nc3ccccc3[nH]2)cn1	.	-	-	.
COCCCN(C(C)=O)c1nc(-c2ccc(OC)cc2)cs1	-	-	-	78
CC(=O)Nc1ccc(S(=O)(=O)N(C)c2ccc(OCC(=O)OCC(=O)NCc3ccco3)cc2)cc1	.	-	-	.
O=C(OCCOc1ccc(Br)cc1)c1ccc(Cl)c(S(=O)(=O)N2CCOCC2)c1	-	-	-	-
Cc1ccc(C(=O)NCC(=O)OCC(=O)N(CC(C)C)c2c(N)n(Cc3ccccc3)c(=O)[nH]c2=O)cc1C	-	-	-	-
CCN1/C(=C\C=C(C(C)=O)C(C)=O)Sc2ccccc21	-	-	-	-
O=C(O)C(Cc1ccccc1)N1C(=O)/C(=C/c2ccccc2)SC1=S (stereo not drawn)	-	-	-	-
O=C(CN1CCCC1)Nc1cccc(Cl)c1Cl	-	-	-	-
Cc1nc(C(=O)Nc2cc(F)cc(Cl)c2)sc1C1(C)CC(c2ccccc2)=NO1 (stereo not drawn)	-	-	-	80
Cc1nn(-c2ccccc2)c(N2CCCC2)c1/C=N/Nc1ccc(S(=O)(=O)Nc2ccccc2)cc1[N+](=O)[O-]	-	-	-	125
O=C(CSc1ccccc1)N1CCCC(Nc2ccccc2)C1 (stereo not drawn)	-	-	-	-
COc1ccc(N2C(=O)C3C4C=CC(c5ccccc5)(C3C2=O)C2C(=O)N(c3ccc(OC)cc3)C(=O)C42)cc1 (stereo not drawn)	-	-	-	-
Cc1nn(-c2cc(N3CCCCCC3)ccc2[N+](=O)[O-])c(=O)c2ccccc12	-	-	-	-
COc1cc2sc3ccc(-c4ccc(CN5CCOCC5)cc4)cc3c(=O)c2cc1OC	-	-	-	71.4
N=c1n(CCN2CCOCC2)c2ccccc2n1CC(=O)c1cccc([N+](=O)[O-])c1	-	-	-	77
CCN(Cc1ccccc1)S(=O)(=O)c1ccc(C(=O)N(CCCN(C)C)c2nc3cc(OC)ccc3s2)cc1	-	-	-	-
COc1ccc(S(=O)(=O)N2CCCC(C(=O)NCc3ccc4c(c3)OCO4)C2)cc1 (stereo not drawn)	.	-	-	.
SMILES	SR-BI uptake up	dFosB activator	CDK5 inh	SR-BI DiI inh
CC(=O)c1cccc(NS(=O)(=O)c2ccc(N/C=C/C(=O)c3ccc(F)cc3)cc2)c1	-	-	-	-
CC(=O)NC1CC2CCCC(C1)N2C(=O)Nc1cccc(C)c1 (stereo not drawn)	-	-	-	-
CCC(C)C(=O)Nc1nc(C)c(-c2csc(Nc3cc(Cl)ccc3OC)n2)s1 (stereo not drawn)	-	-	-	71.7
O=C(COC(=O)c1sc2ccccc2c1Cl)NC1CCCCC1	-	-	-	-
O=C(NNC(=O)C1CCN(S(=O)(=O)c2ccccc2C(F)(F)F)CC1)c1ccccc1O	-	-	-	100.1
Cn1c(=O)c2ncn(CC(=O)Nc3cccc(-c4nc5ccccc5s4)c3)c2n(C)c1=O	-	78	-	-
